Screens as filed in PubChem BioAssay.
STAT1 blocker = inhibitors of IFN-gamma induced STAT1 signaling; NIH 3T3 STAT1-luciferase reporter, luminescence; inhibition, % at 5.5 µM; 200,000 tested, 0.35% active; AID 920;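 active means inhibition above a set limit, the mean inhibition across all tested compounds plus 3 SD, cut at about 34% in these data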;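 further: 0% = IFN-gamma with DMSO and 100% = IFN-gamma with 300 µM nifuroxazide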
PPC-1+TRAIL kill = kills PPC-1 cancer cells in the presence of TRAIL; 220,000 tested, 0.41% active; PPC-1 cells + TRAIL, ATPLite viability luminescence; cell killing (% activity), % at 4 µM or 5 µM;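 active means cell killing above 50% in the first pass at 4 µM, then a duplicate retest at 5 µM averaging 50% or more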;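 further: plate controls were cells with TRAIL plus DMSO for no effect and medium-only wells lacking cells for full effect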
STAT3 inh = reduces IL-6 driven STAT3 reporter signal | U3A cells, IL-6 STAT3-luciferase reporter, luminescence; host cell line lacks STAT1 | inhibition, % at 5.5 µM | 190,000 tested, 0.89% active;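 active means inhibition above the mean inhibition across all screened compounds plus 3 SD, cut at about 44% in these data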;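 further: 0% = DMSO only wells and 100% = 100 µM nifuroxazide control wells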
STAT3 act = activators of IL-6 induced STAT3 signaling. U3A cells, IL-6 STAT3-luciferase reporter, luminescence; 100% = signal with IL-6 EC80 alone. activation (% of control), % at 5.6 µM. 190,000 tested, 0.91% active. AID 871;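 active means activation above the screen-wide mean of compound activation plus 3 SD, cut at about 130% in these data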;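 further: 0% = background luminescence of wells with medium and substrate only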
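Material: STAT3-luciferase reporter U3A cells; Probe or stimulus: IL-6 (33 ng/mL); Incubation: compound pre-incubation 1 h before IL-6, then 6 h stimulation at 37 °C; Technique: luminescence from STAT3-driven luciferase reporter; Evaluation: % activation versus median of IL-6-stimulated wells; Controls: IL-6-only high control.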
C8 TRAIL sens = sensitizes caspase-8 expressing cells to TRAIL; NB7+C8 cells + TRAIL, ATPlite viability luminescence; inhibition (viability loss, TRAIL sensitization), % at 10 µM; 360,000 tested, 1% active; AID 624354;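 active means compounds causing at least 50% loss of cell viability in the single-dose screen, relative to plate controls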
* marks the source's active call; other numbers are inactive results; . = no result given. A selection: hits, their analogues and other compounds. The true share with any hit is near 1.8%.

SMILES	STAT1 blocker	PPC-1+TRAIL kill	STAT3 inh	STAT3 act	C8 TRAIL sens
COc1ccccc1NC(=O)c1ccc(C(=O)Nc2ccccc2OC)nc1	.	.	.	.	4.4
CC(C)c1ccc(/C=C2\SC(=S)N(CCC(=O)N3CCCCC3CCO)C2=O)cc1 (stereo not given)	.	.	.	.	60.3*
COC(=O)c1nn(-c2ccc3c(c2)OCO3)cc1O	-2.8	18.9	18.8	87.1	13.9
NC(=O)c1ccsc1NC(=O)c1coc2ccccc2c1=O	-71.4	29.3	19.1	90.6	52.0*
CCNC(=O)C[C@@H]1C=C[C@@H](NS(=O)(=O)c2ccc(F)cc2)[C@@H](CO)O1	.	.	.	.	0.7
COc1ccc(-c2cc3ccccc3cn2)cc1	.	.	.	.	55.5*
COCCn1c(C)cc(C(=O)CSc2n[nH]c(N)n2)c1C	-6.6	-10.5	0.6	101.3	16.1
C(#Cc1ccccc1)C[N+]1(CC#Cc2ccccc2)CCCCC1	30.5	23.1	22.4	83.4	31.6
CCN(CC)c1ccc2cc(C(C)=O)c(=O)oc2c1	-1.1	-8.0	-8.0	109.3	-6.6
CCCNC(=O)c1cc2c3ccccc3n(C)c2s1	2.0	1.5	-20.2	121.6	1.4
COc1cccc(NS(=O)(=O)c2ccc(-n3cccn3)cc2)c1	.	.	.	.	2.1
O=C(Nc1cccc(Cl)c1)c1csc([C@H]2C[C@H](O)[C@@H](CO)O2)n1	.	.	.	.	3.8
N/C(=N\OC(=O)c1ccc2c(c1)OCO2)c1ccncc1	.	18.7	.	.	60.1*
Cc1ccc2nc(SCC(=O)c3c(N)n(C4CC4)c(=O)[nH]c3=O)[nH]c2c1	.	.	.	.	-8.7
CCN(CC)c1ccc(N=Cc2ccccc2[N+](=O)[O-])cc1	3.5	57.4*	-0.4	104.5	-2.8
COc1ccc(C(=O)Nc2nc3ccccc3s2)cc1	.	.	.	.	59.6*
COc1cc2nc(N3CCNCC3)nc(N)c2cc1OC	1.1	22.9	-1.4	103.4	53.4*
CCOC(=O)c1ccccc1NC(=O)C1CCCO1 (stereo not given)	.	.	.	.	-7.4
CCCc1cc(=O)[nH]c(SCC(=O)c2c(N)n(C3CC3)c(=O)[nH]c2=O)n1	.	.	.	.	85.2*
Cc1ccc(C2=NNC(c3cccc(F)c3)S2)cc1 (stereo not given)	48.2*	.	77.9*	34.5	65.9*
O=C(NCCS(=O)(=O)N1CCN(c2ccccc2F)CC1)c1ccc2c(c1)OCO2	.	.	.	.	-7.5
O=C1c2ccccc2S(=O)(=O)c2cc(N3CCOCC3)ccc21	.	.	.	.	66.4*
O=[N+]([O-])c1ccc(Cl)c(S(=O)(=O)Nc2cccc(-c3ccc(N4CCOCC4)nn3)c2)c1	.	.	.	.	58.2*
Cc1ccc(CSc2nc3ccncc3n2CC(=O)Nc2cc(C)cc(C)c2)cc1	2.0	19.2	-4.4	103.7	50.7*
CCOC(=O)Cc1csc(NC(=S)NC(=O)c2ccccc2)n1	3.7	-2.8	7.5	96.5	34.9
SMILES	STAT1 blocker	PPC-1+TRAIL kill	STAT3 inh	STAT3 act	C8 TRAIL sens
O=C(CCl)Nc1cccc(Oc2ccccc2)c1	4.5	5.1	9.9	95.5	87.2*
O=C(Nc1ccc(Cl)cc1Cl)c1ccc2c(c1)OCCO2	.	.	.	.	52.7*
CCc1ccc2nc(N(CCCN(C)C)C(=O)c3ccc(S(=O)(=O)N4CCCc5ccccc54)cc3)sc2c1	.	.	.	.	67.5*
CCc1cc2c(N3CCN(c4ccccc4)CC3)ncnc2s1	7.1	-13.1	46.1*	67.2	7.2
Cc1ccc(/C(O)=C2\C(=O)C(=O)N(C)C2c2ccccc2[N+](=O)[O-])cc1 (stereo not given)	.	.	.	.	3.3
c1ccc2[nH]c(-c3cscn3)nc2c1	-16.3	11.5	-7.0	108.2	2.2
Cc1nn(C(=O)CNC(=O)c2ccccc2)c(C)c1C	-15.1	9.9	24.4	87.2	-3.2
O=C(/C=C1\NCC2c3ccccc3CCN2C1=O)c1ccccc1 (stereo not given)	1.0	-2.8	-31.2	133.7*	2.8
COC(=O)Cn1c(=O)c(C(=O)CCl)c(N)n(Cc2ccccc2)c1=O	.	10.0	.	.	81.7*
Cn1cnc([N+](=O)[O-])c1Sc1ncnc2nc[nH]c12	.	17.3	.	.	67.5*
Clc1nc(Cl)c2ncn(-c3ccccc3)c2n1	.	.	.	.	65.0*
C/C(=N\NC(=O)c1ccc(Cl)cc1)c1ccccn1	.	.	.	.	51.1*
CCn1c(=N)c(C(=O)OC)cc2c(=O)n3ccccc3nc21	.	18.2	.	.	.
O=C(NC1CCCCCC1)c1ccc(CS(=O)Cc2cccc(Cl)c2)o1 (stereo not given)	.	.	.	.	-0.9
COc1cc(S(=O)(=O)NCc2ccccc2)ccc1Br	-1.8	8.6	-4.3	105.9	-7.8
Cc1ccc(CONC(=O)c2ccc(Cl)cc2)cc1	.	.	.	.	4.3
CC(O)(c1cccc(F)c1)c1nc(-c2csc3ccccc23)cs1 (stereo not given)	.	.	.	.	3.7
C/C(=N\OCc1nc2ccccc2c(=O)n1/N=C/c1cc(C)cc([N+](=O)[O-])c1O)c1ccccc1	.	19.4	.	.	9.0
COc1cccc(CN2CC(C(=O)NCCCn3ccnc3C)CCC2=O)c1 (stereo not given)	.	.	.	.	-8.0
O=C1CCCCc2cc(O)c(O)cc21	.	.	.	.	14.1
COC(=O)c1c(NC(=O)CN2CCN(c3ccccc3OC)CC2)c2c(C)cccc2n1C	3.7	-4.3	10.4	93.1	.
Cn1c(CCN2CCCCC2)nc2cc(NC(=O)COc3ccc(Cl)cc3)ccc21	.	.	.	.	4.4
O=C(CCl)N1CCN(S(=O)(=O)c2ccc3ccccc3c2)CC1	.	.	.	.	80.9*
Cc1ccc(/C=C/C2=NN(C)C(=O)CC2)cc1	-23.9	38.7	30.4	75.5	53.2*
Cc1ccc(C(=O)Nc2ccc3c(c2)OCCO3)c(Cl)c1	.	.	.	.	82.9*
SMILES	STAT1 blocker	PPC-1+TRAIL kill	STAT3 inh	STAT3 act	C8 TRAIL sens
C/C(=N\NC(=O)c1cccc(O)c1)c1cccc(NC(=O)c2ccc(F)cc2)c1	.	.	.	.	56.9*
CCOC(=O)c1c(C)[nH]c(C2=NNC(=Nc3ccccc3)SC2)c1C	-2.9	9.5	0.5	104.4	10.0
CCCCOc1ccc(/C=C/C(=O)Nc2ccc([N+](=O)[O-])cc2C)cc1	14.2	-6.8	9.4	91.4	21.4
Cc1ccc(-c2nc3c(Cl)cc(C(F)(F)F)cn3c2Cc2ccsc2)cc1	.	.	.	.	11.6
O=C(NCCc1ccccc1)C(c1cccs1)N(C(=O)CCl)c1ccc(Cl)cc1 (stereo not given)	14.9	9.3	29.8	76.9	96.5*
Cc1ccc(N(C(=O)CNC(=O)c2ccco2)C(C(=O)NC2CCCCC2)c2cccnc2)cc1C (stereo not given)	.	.	.	.	0.5
CC1CCN(S(=O)(=O)c2ccc(NC(=O)C3CSC4(C)CCC(=O)N34)cc2)CC1 (stereo not given)	.	.	.	.	-9.3
N/C(=N\OC(=O)c1cccc(Cn2cc(C(F)(F)F)ccc2=O)c1)c1ccccc1	.	15.6	.	.	36.4
CCOC(=O)c1cc(-c2ccccc2)nc2ccc(C)cc12	.	9.3	.	.	2.7
Cn1c(-c2ccccc2F)cc2onc(-c3ccccc3)c2c1=O	.	.	.	.	62.5*
CCc1ccc(NC(=O)c2onc(C)c2Cl)cc1	-47.4	18.1	-45.5	141.2*	38.5
COC(=O)CSc1nnc(NC(=O)c2ccc3c(c2)OCO3)s1	.	.	.	.	77.1*
O=C(/C=C/c1ccccc1O)c1ccc(Cl)cc1	6.0	13.5	-34.5	135.2*	-2.6
c1ccc2c(NCCCN3CCOCC3)c3ccccc3nc2c1	-88.3	44.1	-127.0	214.6*	.
